Assay results as given in ChEMBL document CHEMBL4049457, “Pentafluorosulfanyl-Substituted Benzopyran Analogues As New Cyclooxygenase-2 Inhibitors with Excellent Pharmacokinetics and Efficacy in Blocking Inflammation” (J Med Chem, 2017).
Each block holds one compound with its values, some of them ahead of it.

Key:
[1] = molecular target: Prostaglandin G/H synthase 1 (Homo sapiens, UniProt P23219); experiment: Inhibition of human COX-1 preincubated for 15 mins followed by fluorometric substrate/heme addition for 15 mins subsequently incubated with arachidonic acid for 2 mins by fluorescence analysis; assay type: ADME
Sequence of Prostaglandin G/H synthase 1 (P23219 whole entry): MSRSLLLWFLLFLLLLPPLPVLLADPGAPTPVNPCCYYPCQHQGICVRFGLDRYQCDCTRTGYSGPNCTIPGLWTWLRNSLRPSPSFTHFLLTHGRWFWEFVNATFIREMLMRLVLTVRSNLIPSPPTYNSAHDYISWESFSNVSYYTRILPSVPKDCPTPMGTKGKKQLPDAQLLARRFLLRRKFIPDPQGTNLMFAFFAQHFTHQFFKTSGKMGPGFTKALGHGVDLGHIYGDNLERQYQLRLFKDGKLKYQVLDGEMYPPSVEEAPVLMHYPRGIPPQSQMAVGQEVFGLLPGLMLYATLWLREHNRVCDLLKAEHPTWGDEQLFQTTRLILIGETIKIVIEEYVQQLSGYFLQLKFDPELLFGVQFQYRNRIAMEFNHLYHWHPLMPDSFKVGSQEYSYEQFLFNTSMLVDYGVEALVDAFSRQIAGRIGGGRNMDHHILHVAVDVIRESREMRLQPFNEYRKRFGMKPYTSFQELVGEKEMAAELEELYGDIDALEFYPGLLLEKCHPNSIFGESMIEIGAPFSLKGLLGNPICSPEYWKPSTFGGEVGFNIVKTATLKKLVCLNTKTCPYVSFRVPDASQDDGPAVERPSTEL

[2] = molecular target: T1, Prostaglandin G/H synthase 2 (Homo sapiens, UniProt P35354); experiment: Inhibition of recombinant human COX-2 preincubated for 15 mins followed by fluorometric substrate/heme addition for 15 mins subsequently incubated with arachidonic acid for 2 mins by fluorescence analysis
T1 sequence (P35354 whole entry): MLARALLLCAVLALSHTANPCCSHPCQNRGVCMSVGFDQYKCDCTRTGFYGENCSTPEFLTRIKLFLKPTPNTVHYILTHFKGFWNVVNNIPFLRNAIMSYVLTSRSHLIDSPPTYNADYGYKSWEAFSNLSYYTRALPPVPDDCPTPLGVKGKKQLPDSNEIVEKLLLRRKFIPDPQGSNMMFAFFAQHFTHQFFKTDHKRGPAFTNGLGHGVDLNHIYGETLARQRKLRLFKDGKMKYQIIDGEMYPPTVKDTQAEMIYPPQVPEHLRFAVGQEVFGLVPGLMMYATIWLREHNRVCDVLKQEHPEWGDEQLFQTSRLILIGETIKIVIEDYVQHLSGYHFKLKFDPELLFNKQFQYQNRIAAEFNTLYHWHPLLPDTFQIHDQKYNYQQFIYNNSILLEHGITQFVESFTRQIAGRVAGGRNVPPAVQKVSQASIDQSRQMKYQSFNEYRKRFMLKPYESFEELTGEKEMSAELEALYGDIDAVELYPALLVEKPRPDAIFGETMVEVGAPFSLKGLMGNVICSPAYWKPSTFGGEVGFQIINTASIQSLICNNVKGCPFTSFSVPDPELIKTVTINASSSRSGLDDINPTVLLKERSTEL

[3] = (§1) Protein binding in human plasma at 10 uM after 5 hrs by rapid equilibrium dialysis; assay type: ADME, cell-free; conditions: read-out: PPB (converted)
Outline: (§2)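 Rapid equilibrium dialysis against human plasma for 5 h; drug in plasma and buffer chambers quantified by LC/MS; bound % = [1 − (buffer/plasma concentration)] × 100, n = 3.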

[4] = molecular target: Voltage-gated inwardly rectifying potassium channel KCNH2 (Homo sapiens, UniProt Q12809); experiment: Binding affinity to human ERG up to 50 uM after 2 hrs by fluorescence polarization assay
Sequence of Voltage-gated inwardly rectifying potassium channel KCNH2 (Q12809 whole entry): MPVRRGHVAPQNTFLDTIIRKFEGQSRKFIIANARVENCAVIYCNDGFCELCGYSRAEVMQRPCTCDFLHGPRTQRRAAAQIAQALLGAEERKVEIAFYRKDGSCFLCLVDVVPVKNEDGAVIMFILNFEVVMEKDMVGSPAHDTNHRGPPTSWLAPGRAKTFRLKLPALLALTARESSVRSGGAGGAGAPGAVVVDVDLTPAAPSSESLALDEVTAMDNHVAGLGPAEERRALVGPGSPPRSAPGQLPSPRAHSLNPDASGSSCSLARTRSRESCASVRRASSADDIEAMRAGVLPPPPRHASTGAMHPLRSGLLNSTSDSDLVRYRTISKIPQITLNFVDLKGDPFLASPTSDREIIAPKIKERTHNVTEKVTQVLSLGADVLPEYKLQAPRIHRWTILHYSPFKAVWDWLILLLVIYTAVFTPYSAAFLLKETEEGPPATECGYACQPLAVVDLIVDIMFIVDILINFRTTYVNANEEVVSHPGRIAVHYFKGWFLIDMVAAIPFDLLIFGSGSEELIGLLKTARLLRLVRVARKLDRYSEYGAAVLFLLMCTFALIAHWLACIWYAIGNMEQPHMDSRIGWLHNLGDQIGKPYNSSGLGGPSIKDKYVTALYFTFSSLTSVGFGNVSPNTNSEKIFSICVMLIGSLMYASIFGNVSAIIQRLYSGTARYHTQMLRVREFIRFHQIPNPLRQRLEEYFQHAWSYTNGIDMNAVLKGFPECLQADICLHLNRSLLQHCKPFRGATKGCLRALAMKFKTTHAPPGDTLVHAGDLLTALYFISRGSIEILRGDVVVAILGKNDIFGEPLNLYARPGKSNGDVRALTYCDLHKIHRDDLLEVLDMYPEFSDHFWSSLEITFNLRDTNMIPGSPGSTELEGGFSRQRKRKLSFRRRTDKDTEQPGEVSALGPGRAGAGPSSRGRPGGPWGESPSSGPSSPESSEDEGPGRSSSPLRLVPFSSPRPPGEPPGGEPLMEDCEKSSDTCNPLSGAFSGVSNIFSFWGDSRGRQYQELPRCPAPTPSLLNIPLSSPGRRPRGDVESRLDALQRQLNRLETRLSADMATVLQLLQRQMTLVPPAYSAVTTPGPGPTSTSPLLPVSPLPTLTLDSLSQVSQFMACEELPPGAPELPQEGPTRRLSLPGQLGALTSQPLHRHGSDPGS
Outline: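 Fluorescence polarization tracer displacement kit: hERG membrane plus red tracer with compound or positive control, 2 h at room temperature, read with polarized excitation/emission filters; dofetilide-binding surrogate for hERG.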

[5] = AUC (0 to infinity) in Sprague-Dawley rat at 5 mg/kg, po administered via gastric gavage by LC-MS/MS analysis; assay type: ADME, organism-based; set-up: dose 5 mg/kg, route oral, time infinity; conditions: in vivo
[6] = Half-life in Sprague-Dawley rat at 5 mg/kg, po administered via gastric gavage by LC-MS/MS analysis; assay type: ADME, organism-based; conditions: in vivo
[7] = Tmax in Sprague-Dawley rat at 5 mg/kg, po administered via gastric gavage by LC-MS/MS analysis; assay type: ADME, organism-based; conditions: in vivo
[8] = Cmax in Sprague-Dawley rat at 5 mg/kg, po administered via gastric gavage by LC-MS/MS analysis; assay type: ADME, organism-based; set-up: dose 5 mg/kg, route oral; conditions: in vivo
[9] = Oral bioavailability in Sprague-Dawley rat at 5 mg/kg administered via gastric gavage by LC-MS/MS analysis; assay type: ADME, organism-based; conditions: in vivo
[10] = AUC (0 to infinity) in Sprague-Dawley rat at 5 mg/kg, iv by LC-MS/MS analysis; assay type: ADME, organism-based; set-up: dose 5 mg/kg, time infinity, route intravenous; conditions: in vivo
[11] = Half-life in Sprague-Dawley rat at 5 mg/kg, iv by LC-MS/MS analysis; assay type: ADME, organism-based; conditions: in vivo
[12] = Tmax in Sprague-Dawley rat at 5 mg/kg, iv by LC-MS/MS analysis; assay type: ADME, organism-based; conditions: in vivo
[13] = Cmax in Sprague-Dawley rat at 5 mg/kg, iv by LC-MS/MS analysis; assay type: ADME, organism-based; set-up: dose 5 mg/kg, route intravenous; conditions: in vivo
Rattus norvegicus [14] = experiment: Antiinflammatory activity in carrageenan induced Sprague-Dawley rat model of inflammation assessed as reduction in PGE2 levels in air pouch administered via po 1 hr prior to carrageenan challenge measured 3 hrs post challenge by ELISA; assay type: functional
Outline: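 Male SD rats; 20 mL sterile air injected subcutaneously in back. Oral dosing in 0.5% carboxymethyl cellulose at 0.03–10 mg/kg (n = 6), vehicle control; 1 h later 6 mL 1% carrageenan into pouch (one day after pouch formation).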

Rattus norvegicus [15] = experiment: Antiinflammatory activity in carrageenan induced Sprague-Dawley rat model of inflammation assessed as reduction in paw edema administered via po 0.5 hrs prior to carrageenan challenge measured 1 to 4 hrs post challenge by plethysmometer; assay type: functional
Outline: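 Male SD rats dosed orally in 0.5% carboxymethyl cellulose at 1, 3, 10, 30, 100 mg/kg (n = 6), vehicle control, 0.5 h before carrageenan into right hind paw. Paw volume by water-displacement plethysmometer before and after injection; percent inhibition from paw-volume increment versus controls; ED50 fitted.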

Rattus norvegicus [16] = experiment: Antiinociceptive activity in carrageenan induced Sprague-Dawley rat model of pain assessed as reversal of paw thermal hyperalgesia administered via po 0.5 hrs prior to carrageenan challenge measured 3 hrs post challenge; assay type: functional
Outline: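 Male SD rats (180–220 g), 0.2 mL 3% λ-carrageenan subcutaneously into right hind paw; oral dosing in 0.5% carboxymethyl cellulose at 1–100 mg/kg (n = 6) 0.5 h before.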

Rattus norvegicus [17] = experiment: Antiarthritic activity in adjuvant-induced Lewis rat model of arthritis assessed as reduction in paw edema administered via oral gavage once daily starting from day 15 to 25 post adjuvant injection measured post last dose; assay type: functional; conditions: 360 h
Outline: (§3)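 Adjuvant arthritis in male Lewis rats (170–200 g): 1 mg heat-killed M. tuberculosis in 0.2 mL mineral oil into tail base; responders (left hind paw >0.375 mL above day 0 at day 14) randomized, n = 6/group. Oral gavage once daily in 0.5% methylcellulose at 0.1–10 mg/kg, days 15–24. Day 25: plethysmometer paw volume, limb scores 0–4 (total 0–16), movement 0–3; ED50 derived.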

Rattus norvegicus [18] = experiment: Antiarthritic activity in adjuvant-induced Lewis rat model of arthritis assessed as reduction in arthritis score administered via oral gavage once daily starting from day 15 to 25 post adjuvant injection measured post last dose; assay type: functional; conditions: 360 h; outline: as §3
Rattus norvegicus [19] = experiment: Antiarthritic activity in adjuvant-induced Lewis rat model of arthritis assessed as reduction in movement disorder administered via oral gavage once daily starting from day 15 to 25 post adjuvant injection measured post last dose; assay type: functional; conditions: 360 h; outline: as §3
Rattus norvegicus [20] = experiment: Antiarthritic activity in adjuvant-induced Lewis rat model of arthritis assessed as inhibition of paw edema score at 10 mg/kg administered via oral gavage every 5 days starting from day 15 to 25 post adjuvant injection measured post last dose; assay type: functional
Outline: (§4)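 Lewis male rats (170–200 g) given 1 mg heat-killed M. tuberculosis in 0.2 mL mineral oil at tail base; rats with left hind paw volume increase >0.375 mL by day 14 selected. Compound dosed orally at 10 mg/kg every 5 days from day 15 (two doses). Scored day 25: paw volume, arthritis 0–16 (erythema/swelling), movement 0–3.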

Rattus norvegicus [21] = experiment: Antiarthritic activity in adjuvant-induced Lewis rat model of arthritis assessed as inhibition of arthritis score at 10 mg/kg administered via oral gavage every 5 days starting from day 15 to 25 post adjuvant injection measured post last dose; assay type: functional; outline: as §4
Rattus norvegicus [22] = experiment: Antiarthritic activity in adjuvant-induced Lewis rat model of arthritis assessed as inhibition of movement disorder score at 10 mg/kg administered via oral gavage every 5 days starting from day 15 to 25 post adjuvant injection measured post last dose; assay type: functional; outline: as §4
Plasma = experiment: as §1; assay type: ADME, cell-free; conditions: 5 h, 10 µM; outline: as §2

SMILES: O=C(O)C1=Cc2cc(S(F)(F)(F)(F)F)ccc2O[C@@H]1C(F)(F)F
- IC50 [1]: > 30000 nM
- IC50 [2]: 10 nM
- fraction unbound at 5 h, 10 µM [3]: 0.0004
- Activity [4]: Not Active

SMILES: CN(C)CCCN1c2ccccc2Sc2ccc(Cl)cc21.Cl [CHLORPROMAZINE HYDROCHLORIDE]
- PPB (Plasma): 99.82%

SMILES: Cc1ccc(-c2cc(C(F)(F)F)nn2-c2ccc(S(N)(=O)=O)cc2)cc1 [CELECOXIB]
- ED50 (Rattus norvegicus [14]): 0.69 mg/kg
- ED50 (Rattus norvegicus [15]): 2.8 mg/kg
- ED50 (Rattus norvegicus [16]): 5 mg/kg
- ED50 (Rattus norvegicus [17]): 1.6 mg/kg
- ED50 (Rattus norvegicus [18]): 0.71 mg/kg
- ED50 (Rattus norvegicus [19]): 9.2 mg/kg

SMILES: O=C(O)C1=Cc2ccc(S(F)(F)(F)(F)F)cc2OC1C(F)(F)F (centres undefined)
- IC50 [1]: > 10000 nM
- IC50 [2]: > 10000 nM
- fraction unbound at 5 h, 10 µM [3]: 0.0006

SMILES: CCCCc1cc(S(F)(F)(F)(F)F)cc2c1OC(C(F)(F)F)C(C(=O)O)=C2 (centres undefined)
- IC50 [1]: > 10000 nM
- IC50 [2]: 190 nM
- fraction unbound at 5 h, 10 µM [3]: 0.0008
- Activity [4]: Not Active

SMILES: O=C(O)C1=Cc2cc(S(F)(F)(F)(F)F)cc(Br)c2O[C@H]1C(F)(F)F
- IC50 [1]: > 10000 nM
- IC50 [2]: 340 nM
- fraction unbound at 5 h, 10 µM [3]: 0.0005

SMILES: O=CC1=Cc2cc(S(F)(F)(F)(F)F)ccc2OC1C(F)(F)F (centres undefined)
- IC50 [1]: > 10000 nM
- IC50 [2]: > 10000 nM

The next lines start with results.

- IC50 [1]: > 10000 nM
- IC50 [2]: > 100000 nM
SMILES: O=C(O)C1=Cc2cc(S(F)(F)(F)(F)F)cc(Cc3ccccc3)c2OC1C(F)(F)F (centres undefined)

- IC50 [1]: > 10000 nM
- IC50 [2]: 56 nM
SMILES: O=C(O)C1=Cc2cc(S(F)(F)(F)(F)F)cc(Br)c2OC1C(F)(F)F (racemic)

- IC50 [1]: > 10000 nM
- IC50 [2]: 18 nM
- fraction unbound at 5 h, 10 µM [3]: 0.001
- AUC(0-inf) [5]: 414 µg·h/mL
- half-life [6]: 12.5 h
- Tmax [7]: 7.75 h
- Cmax [8]: 15300 ng/mL
- bioavailability [9]: 100 to 114%
- AUC(0-inf) [10]: 364 µg·h/mL
- half-life [11]: 17.3 h
- Tmax [12]: 1.98 min
- Cmax [13]: 31700 ng/mL
SMILES: O=C(O)C1=Cc2cc(S(F)(F)(F)(F)F)ccc2OC1C(F)(F)F (centres undefined)
- Activity [4]: Not Active
- Activity (Rattus norvegicus [14]): Dose-dependent effect
- ED50 (Rattus norvegicus [14]): 0.37 mg/kg
- Activity (Rattus norvegicus [15]): Dose-dependent effect
- ED50 (Rattus norvegicus [15]): 4 mg/kg
- Activity (Rattus norvegicus [16]): Dose-dependent effect
- ED50 (Rattus norvegicus [16]): 2.8 mg/kg
- ED50 (Rattus norvegicus [17]): 0.093 mg/kg
- ED50 (Rattus norvegicus [18]): 0.094 mg/kg
- ED50 (Rattus norvegicus [19]): 0.12 mg/kg
- inhibition in vivo at 10 mg/kg (Rattus norvegicus [20]): 66.9%
- inhibition in vivo at 10 mg/kg (Rattus norvegicus [21]): 69.6%
- inhibition in vivo at 10 mg/kg (Rattus norvegicus [22]): 79.2%

- IC50 [1]: > 10000 nM
- IC50 [2]: 26 nM
- fraction unbound at 5 h, 10 µM [3]: 0.0005
SMILES: Cc1cc(S(F)(F)(F)(F)F)cc2c1OC(C(F)(F)F)C(C(=O)O)=C2 (centres undefined)
- Activity [4]: Not Active

- IC50 [1]: > 10000 nM
- IC50 [2]: 46 nM
SMILES: CCCc1cc(S(F)(F)(F)(F)F)cc2c1OC(C(F)(F)F)C(C(=O)O)=C2 (centres undefined)
- Activity [4]: Not Active

- IC50 [1]: > 10000 nM
- IC50 [2]: > 10000 nM
SMILES: O=CC1=Cc2cc(S(F)(F)(F)(F)F)cc(Br)c2OC1C(F)(F)F (centres undefined)

- IC50 [1]: > 10000 nM
- IC50 [2]: 8 nM
- fraction unbound at 5 h, 10 µM [3]: 0.0009
SMILES: O=C(O)C1=Cc2cc(S(F)(F)(F)(F)F)cc(Br)c2O[C@@H]1C(F)(F)F

- IC50 [1]: > 10000 nM
- IC50 [2]: 302 nM
SMILES: O=C(O)C1=Cc2cc(S(F)(F)(F)(F)F)ccc2O[C@H]1C(F)(F)F

- IC50 [1]: > 10000 nM
- IC50 [2]: 60 nM
SMILES: CCc1cc(S(F)(F)(F)(F)F)cc2c1OC(C(F)(F)F)C(C(=O)O)=C2 (centres undefined)
- Activity [4]: Not Active
